20 molecules from ChEMBL document CHEMBL2010641, “A novel 3,4-dihydropyrimidin-2(1H)-one: HIV-1 replication inhibitors with improved metabolic stability” (Bioorg Med Chem Lett, 2012) can be followed below.

The source made the active and inactive calls.

For data set [1], the system named is Human immunodeficiency virus 1. The data set is described as follows: Antiviral activity against HIV1 LAI infected in CEMx174 cells coexpressing GFP after 5 days by fluorimetry. Conditions: for EC50: Human immunodeficiency virus 1, LAI, CEMx174, 120 h. Format: functional, organism-based. An outline of the steps:
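Cells (4000/well) pre-incubated with compound diluted in DMSO for 1 h at 37 °C, 5% CO2, then infected with HIV-1 LAI at MOI 3 and cultured 5 days at 37 °C, 5% CO2. EC50 is the concentration inhibiting viral replication by 50%. Values are geometric means of two determinations (n = 2), each within 25% of the mean.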

A short description of data set [2]: Cytotoxicity against human CEmx174 cells. The format is cell-based. An outline of the steps: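 CC50 is the concentration that reduces viability of uninfected cells by 50%. Reported as the geometric mean of two determinations (n = 2), each within 25% of the mean.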
The nature of data set [3]: Half life in human liver microsomes at 2 uM. The format is ADME, Microsome. An outline of the steps: (§1)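 Compound at 2 µM final was incubated with rat or human liver microsomes (0.5 mg/mL protein) in potassium phosphate buffer with 0.2% DMSO final. Reaction was started with NADPH and stopped at 0, 5, 10, 30, 60 and 120 min. Loss of parent was measured by LC/MS (ESI quadrupole, water/acetonitrile with 0.1% formic acid gradient). Values are geometric means of n = 2.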
For orientation: Liver microsomes are a subcellular fraction often used to study metabolism.

A short description of data set [4]: Half life in rat liver microsomes at 2 uM. Format: ADME, Microsome. An outline of the steps:
as §1

For the molecule `CCC1=C(C(=O)O)[C@H](c2cccc(O)c2)NC(=O)N1`, the result in data set [1] was inactive.

By EC50 is commonly meant the concentration at which the effect is half-maximal. A high value points to a less potent agent. What is called CC50 is the concentration that lowers cell viability or growth by half. Regarding `CCC1=C(c2nc(C3CCCCC3)c[nH]2)[C@H](c2ccc(O)c(F)c2)NC(=O)N1`, the EC50 in data set [1] was > 10 µM. For the same molecule, the CC50 in data set [2] was > 10 µM.

Consider `CCC1=C(C(=O)CC2CCC(OC)CC2)[C@H](c2ccc(O)c(Cl)c2)NC(=O)N1` (stereo not given in full), for which, in data set [1], the EC50 is > 10 µM. For the same molecule, in data set [2], the CC50 is > 10 µM.

Consider `O=C1NC2=C(C(=O)OCC2)C(c2cccc(O)c2)N1` (stereo not given), for which the EC50 in data set [1] was > 10 µM. For the same molecule, the CC50 in data set [2] was > 10 µM.

With `CCC1=C(C(=O)CC2CCCC2)[C@H](c2ccc(O)c(Cl)c2)NC(=O)N1`, in data set [1], the EC50 turned out to be 3.28 µM. Moreover, in data set [2], the CC50 is > 10 µM.

For the molecule `O=C1NC2=C(C(=O)OC2)C(c2cccc(O)c2)N1` (stereo not given), in data set [1], the EC50 is > 10 µM. Also, in data set [2], the half-maximal cytotoxic concentration (CC50) is > 10 µM.

Regarding `CCC1=C(C(=O)CC2CCC(C(C)C)CC2)[C@H](c2ccc(O)c(Cl)c2)NC(=O)N1` (stereo not given in full), the EC50 in data set [1] came to 1.4 µM. For the same molecule, the CC50 in data set [2] was > 10 µM.

A word on the half-life: it is the time needed for the level to fall by half in the phase considered. Higher therefore signals slow decline. Take `CCC1=C(C(=O)OCC2CCCCC2)[C@H](c2cccc(O)c2)NC(=O)N1`: the CC50 in data set [2] was > 10 µM. The half-life at 2 µM is 11 min in data set [3] and 1.5 min in data set [4].

In data set [1], `CCC1=C(C(=O)CC2CCCCC2)[C@H](c2ccc(O)c(Cl)c2)NC(=O)N1` returned an EC50 of 0.983 µM. In addition, the CC50 in data set [2] was > 10 µM. The half-life at 2 µM in data set [3] was 18 min; in data set [4], 7 min.

Take `CCC1=C(C(=O)CCC2CCCCCC2)[C@H](c2ccc(O)c(Cl)c2)NC(=O)N1`: in data set [1], the EC50 was found to be 0.329 µM. The CC50 in data set [2] was > 10 µM.

As for `Cc1ccnc2c1NC(=O)c1cccnc1N2C1CC1` [NEVIRAPINE], the CC50 in data set [2] is > 10 µM.

`CCC1=C(C(=O)CC2CCC(C)CC2)[C@H](c2ccc(O)c(Cl)c2)NC(=O)N1` (stereo not given in full) yielded an EC50 in data set [1] of 0.48 µM. Moreover, the CC50 in data set [2] was > 10 µM.

In data set [1], `CCC1=C(c2nc(C3CCCCC3)cs2)[C@H](c2ccc(O)c(Cl)c2)NC(=O)N1` registered an EC50 of 0.078 µM. Besides, the CC50 in data set [2] is > 10 µM. The half-life at 2 µM in data set [3] was 682 min; in data set [4], 30 min.

`CCC1=C(c2nc(C3CCCCC3)co2)[C@H](c2ccc(O)c(Cl)c2)NC(=O)N1` returned an EC50 in data set [1] of 0.116 µM. Moreover, in data set [2], the CC50 was > 10 µM. Moreover, the half-life at 2 µM came out at 132 min in data set [3] and 54 min in data set [4].

As for `CCC1=C(C(=O)O)[C@H](c2ccc(O)c(Cl)c2)NC(=O)N1`, in data set [1], the result was inactive.

The molecule `CCC1=C(C(=O)CCC2CCCCC2)[C@H](c2ccc(O)c(Cl)c2)NC(=O)N1` yielded an EC50 in data set [1] of 0.403 µM. Besides, the CC50 in data set [2] was > 10 µM. Further, the half-life at 2 µM came out at 22 min in data set [3] and 5 min in data set [4].

Consider `CCC1=C(C(=O)OCC2CCCCC2)[C@H](c2ccc(O)c(Cl)c2)NC(=O)N1`, for which, in data set [1], the EC50 is 0.019 µM. In addition, the CC50 in data set [2] is > 10 µM. For the same molecule, the results for the half-life at 2 µM in data set [3] and in data set [4] were 36 min and 7 min, respectively.

`CCC1=C(C(=O)CCC2CCCC2)[C@H](c2ccc(O)c(Cl)c2)NC(=O)N1` had an EC50 in data set [1] of 0.42 µM. In data set [2], the CC50 is > 10 µM.

Consider `CCC1=C(C(=O)CC2CCC(CC)CC2)[C@H](c2ccc(O)c(Cl)c2)NC(=O)N1` (stereo not given in full), for which the response in data set [1] was half-maximal at 0.087 µM (EC50). The CC50 in data set [2] is > 10 µM. The half-life at 2 µM is 24 min in data set [3] and 16 min in data set [4].

With `CCC1=C(C(=O)CCc2ccccc2)[C@H](c2ccc(O)c(Cl)c2)NC(=O)N1`, in data set [1], the EC50 was > 10 µM. The CC50 in data set [2] was > 10 µM.
